The source made the active and inactive calls.
Legend:
[1] = Ratio of bactericidal activity against Pseudomonas aeruginosa PT712 harboring mutation in bacterial rhlA protein to bactericidal activity against wild type Pseudomonas aeruginosa PAO1 PT5; assay type: functional
Outline: (§1)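 Overnight LB cultures (with carbenicillin 100 μg/ml or gentamicin 15 μg/ml for plasmid strains) were diluted to OD600 0.05 in antibiotic-free LB and grown at 37°C to stationary phase. Azithromycin was added to 2-ml aliquots at similar cell densities, and incubation continued 20–22 h at 37°C. Viable counts came from serial dilutions plated on LB agar.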

Pseudomonas aeruginosa [2] = experiment: Inhibition of swarming motility of Pseudomonas aeruginosa PT1308 expressing Clostridium perfringens 23S rRNA methylase ErmBP at 2 ug/ml after 18 hrs; assay type: functional, organism-based
Outline: (§2)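 Swarm plates were 0.5% agar M9 with 0.2% glucose, 1 mM MgSO4 and 0.05% glutamate as nitrogen source, containing azithromycin. Three μl of overnight LB culture was spotted, and plates were read after 18 h at 37°C.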

Pseudomonas aeruginosa [3] = experiment: Inhibition of swarming motility of Pseudomonas aeruginosa PT1300 harboring vector pEX1.8 at 2 ug/ml after 18 hrs; assay type: functional, organism-based; outline: as §2
Pseudomonas aeruginosa [4] = experiment: Inhibition of elastase production in Pseudomonas aeruginosa PT1300 harboring vector pEX1.8 after 18 hrs by elastin Congo red assay; assay type: functional, organism-based
Outline: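 Cultures grew 7 h in Pseudomonas broth. Supernatant was mixed with excess elastin Congo red (4 mg/ml) in 0.1 M Tris pH 7.4, 1 mM CaCl2 and held 18 h at 37°C. After centrifugation, A495 was read and expressed as OD495/OD600 of the culture. Values are means ± standard deviations of five independent experiments.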

Pseudomonas aeruginosa [5] = experiment: Bactericidal activity against stationary-phase Pseudomonas aeruginosa PT1300 culture harboring vector pEX1.8 after 20 to 22 hrs by plating serial dilution method; assay type: functional, organism-based; outline: as §1
Pseudomonas aeruginosa [6] = experiment: Bactericidal activity against stationary-phase Pseudomonas aeruginosa PT1308 culture expressing Clostridium perfringens 23S rRNA methylase ErmBP at 1 to 16 ug/ml after 22 hrs by plating serial dilution method in presence of 1 mM Mg2+; assay type: functional, organism-based
Outline: (§3)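 Stationary-phase LB cultures of PT1300 or PT1308 received azithromycin plus 1 mM MgSO4, then 22 h at 37°C. Viable counts came from serial dilutions plated on LB agar. Values are means ± standard deviations of three independent experiments.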

Pseudomonas aeruginosa [7] = experiment: Bactericidal activity against stationary-phase Pseudomonas aeruginosa PT1300 culture harboring vector pEX1.8 at 1 to 16 ug/ml after 22 hrs by plating serial dilution method in presence of 1 mM Mg2+; assay type: functional, organism-based; outline: as §3
Pseudomonas aeruginosa [8] = experiment: Bactericidal activity against Pseudomonas aeruginosa PT1323 harboring rhlAB-encoding pAKRHL at 2 to 18 ug/ml after 22 hrs by plating serial dilution method; assay type: functional; outline: as §1
Pseudomonas aeruginosa [9] = experiment: Inhibition of rhamnolipid production in Pseudomonas aeruginosa PT1300 harboring vector pEX1.8 up to 50 ug/ml incubated for 24 hrs at 37 degC further 24 hrs at 25 degC; assay type: functional, organism-based
Outline: (§4)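 SW plates (M9 with 0.1% glutamate replacing NH4Cl, 0.2% glucose, 1 mM MgSO4) carried an azithromycin gradient of 0–50 μg/ml. Three-μl droplets of about 10^6 CFU were spotted at equal spacing. Plates were incubated 24 h at 37°C, then 24 h at 25°C.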

Pseudomonas aeruginosa [10] = experiment: Antimicrobial activity against exponential-phase Pseudomonas aeruginosa PT1323 cultures harboring mutation in bacterial rhlA protein and expressing rhamnosyltransferase rhlAB gene at 1 mg/ml after 18 hrs by susceptibility assay; assay type: functional, organism-based
Outline: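 LB agar plates with an azithromycin gradient (maximal 1 mg/ml) were streaked with each strain. Plates were read after 18 h at 37°C.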

Pseudomonas aeruginosa [11] = experiment: Inhibition of rhamnolipid production in Pseudomonas aeruginosa PT1323 harboring pAKRHL expressing rhlAB gene up to 50 ug/ml incubated for 24 hrs at 37 deg C further 24 hrs at 25 deg C; assay type: functional, organism-based; outline: as §4
Pseudomonas aeruginosa [12] = experiment: Inhibition of rhamnolipid production in azithromycin-hypersusceptible Pseudomonas aeruginosa 11B harboring mexX deletion mutant incubated for 24 hrs at 37 degC further 24 hrs at 25 degC; assay type: functional, organism-based; outline: as §4
Pseudomonas aeruginosa [13] = experiment: Bactericidal activity against Pseudomonas aeruginosa PT1332 rhlA mutant harboring vector pAK1900 at 2 to 18 ug/ml after 22 hrs by plating serial dilution method; assay type: functional; outline: as §1
Pseudomonas aeruginosa [14] = experiment: Inhibition of rhamnolipid production in Pseudomonas aeruginosa 12B overexpressing mexXY incubated for 24 hrs at 37 degC further 24 hrs at 25 degC; assay type: functional, organism-based; outline: as §4
Pseudomonas aeruginosa [15] = experiment: Bactericidal activity against stationary-phase Pseudomonas aeruginosa PT1308 culture expressing Clostridium perfringens 23S rRNA methylase ErmBP assessed as effect on cell viability at 1 to 16 ug/ml after 22 hrs by plating serial dilution method; assay type: functional, organism-based; outline: as §1

CC[C@H]1OC(=O)[C@H](C)[C@@H](O[C@H]2C[C@@](C)(OC)[C@@H](O)[C@H](C)O2)[C@H](C)[C@@H](O[C@@H]2O[C@H](C)C[C@H](N(C)C)[C@H]2O)[C@](C)(O)C[C@@H](C)CN(C)[C@H](C)[C@@H](O)[C@]1(C)O [AZITHROMYCIN]
4: Activity (Pseudomonas aeruginosa [8])
inactive: inhibition (Pseudomonas aeruginosa [2]) | Activity (Pseudomonas aeruginosa [6]) | Activity (Pseudomonas aeruginosa [7]) | Activity (Pseudomonas aeruginosa [10]) | inhibition (Pseudomonas aeruginosa [11]) | inhibition (Pseudomonas aeruginosa [14]) | Activity (Pseudomonas aeruginosa [15])
1: Activity (Pseudomonas aeruginosa [13])
active: inhibition (Pseudomonas aeruginosa [3]) | inhibition (Pseudomonas aeruginosa [4]) Dose-dependent effect | Activity (Pseudomonas aeruginosa [5]) Dose-dependent effect | inhibition (Pseudomonas aeruginosa [9]) | inhibition (Pseudomonas aeruginosa [12])
1000: Ratio [1]
